From paper PMC6333101 (ACS chemical biology, 2018)
Like-named read-outs stand apart in the source and are kept apart here.

Assays:
LRRK2 = LRRK2 (Homo sapiens, UniProt Q5S007); assay: LRRK2 kinase activity in vitro assay; format: biochemical
BRD4 (BD1) [1] = biological target: T1, BRD4 (BD1) (Homo sapiens, UniProt O60885); assay: BRD4-1 AlphaScreen binding assay
BRD4 (BD1) [2] = biological target: T1, BRD4 (BD1); assay: BRD4-1 AlphaScreen binding assay; remark: listed apart in the source
ERK5 [3] = assay: Cellular assay of ERK5; format: cell-based, Human
ERK5 [4] = biological target: ERK5 (Homo sapiens, UniProt Q13164); assay: ERK5 kinase activity in vitro assay; format: biochemical; conditions: for IC50: read-out: Enzymatic IC50 (ERK5), in vitro assay, average of 2 replicates ± SD
panel of 32 bromodomains = assay: BROMOscan bromodomain profiling; format: binding; conditions: 10 μM
[5] = system: 797 NUT-midline carcinoma cells; assay: 797 NMC cell viability assay; format: cell-based; conditions: read-out: Viability IC50 (BRD4), Cell Titer Glo, 3 days, average of 3 replicates ± SD
How it was run: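 797 NUT-midline carcinoma cells were seeded at 5,000 cells/well and exposed for 3 days to a range of test compound concentrations or DMSO. Relative cell number was read with Cell Titer Glo following the kit instructions. The methods state 6 replicates; the reported IC50 is the mean of 3 replicates ± SD.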

ERK5 [6] = assay: KinomeScan kinome profiling, ERK5; format: binding; conditions: 1 μM, panel of 468 human kinases
How it was run: (§1)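 KinomeScan ScanMAX binding panel, single test compound concentration of 1 μM. A hit was defined as an Ambit score below 10%.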

DCAMKL2 [7] = biological target: T2, DCAMKL2 (Homo sapiens, UniProt Q8N568); assay: KinomeScan kinome profiling, DCAMKL2; format: binding; conditions: 1 μM, panel of 468 human kinases
T2 sequence (Q8N568 1-766): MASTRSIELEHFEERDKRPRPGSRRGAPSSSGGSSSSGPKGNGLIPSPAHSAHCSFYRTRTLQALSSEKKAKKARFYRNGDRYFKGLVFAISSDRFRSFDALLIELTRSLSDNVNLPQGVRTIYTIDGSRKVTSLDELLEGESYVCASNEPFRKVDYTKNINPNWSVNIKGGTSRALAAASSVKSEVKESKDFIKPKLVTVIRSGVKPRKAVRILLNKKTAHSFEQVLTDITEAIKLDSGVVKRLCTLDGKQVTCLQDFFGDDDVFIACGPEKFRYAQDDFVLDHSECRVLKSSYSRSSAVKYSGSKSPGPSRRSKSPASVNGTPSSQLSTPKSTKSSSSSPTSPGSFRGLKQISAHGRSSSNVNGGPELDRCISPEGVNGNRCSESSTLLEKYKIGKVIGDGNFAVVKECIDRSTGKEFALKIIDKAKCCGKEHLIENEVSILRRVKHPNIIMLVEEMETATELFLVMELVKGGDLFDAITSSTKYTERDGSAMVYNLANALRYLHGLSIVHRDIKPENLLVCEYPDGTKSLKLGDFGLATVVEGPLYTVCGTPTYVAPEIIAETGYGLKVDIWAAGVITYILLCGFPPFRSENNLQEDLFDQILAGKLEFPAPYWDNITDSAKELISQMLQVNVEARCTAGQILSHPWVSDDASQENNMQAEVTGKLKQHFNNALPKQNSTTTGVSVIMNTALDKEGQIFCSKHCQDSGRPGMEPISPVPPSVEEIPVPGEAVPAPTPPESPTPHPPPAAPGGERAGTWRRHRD
How it was run: as §1

DCAMKL2 [8] = assay: DCAMKL2 biochemical enzyme assay; conditions: in vitro biochemical enzyme assays
[9] = Variable temperature 1H NMR, interconversion of conformers; format: physicochemical
[10] = Homo sapiens, HeLa, read-out: Cellular EC50 (ERK5, μM)
[11] = read-out: Biochemical IC50 (BRD4, μM) a, AlphaScreen, Dana-Farber, average of 2 replicates ± SE
[12] = read-out: Biochemical IC50 (BRD4, μM) b, AlphaScreen, University of Oxford, average of 4 replicates ± SD
[13] = read-out: Enzymatic IC50 (LRRK2), Adapta assay format, average of 2 replicates ± SD

Sequence of LRRK2 (Q5S007 whole entry): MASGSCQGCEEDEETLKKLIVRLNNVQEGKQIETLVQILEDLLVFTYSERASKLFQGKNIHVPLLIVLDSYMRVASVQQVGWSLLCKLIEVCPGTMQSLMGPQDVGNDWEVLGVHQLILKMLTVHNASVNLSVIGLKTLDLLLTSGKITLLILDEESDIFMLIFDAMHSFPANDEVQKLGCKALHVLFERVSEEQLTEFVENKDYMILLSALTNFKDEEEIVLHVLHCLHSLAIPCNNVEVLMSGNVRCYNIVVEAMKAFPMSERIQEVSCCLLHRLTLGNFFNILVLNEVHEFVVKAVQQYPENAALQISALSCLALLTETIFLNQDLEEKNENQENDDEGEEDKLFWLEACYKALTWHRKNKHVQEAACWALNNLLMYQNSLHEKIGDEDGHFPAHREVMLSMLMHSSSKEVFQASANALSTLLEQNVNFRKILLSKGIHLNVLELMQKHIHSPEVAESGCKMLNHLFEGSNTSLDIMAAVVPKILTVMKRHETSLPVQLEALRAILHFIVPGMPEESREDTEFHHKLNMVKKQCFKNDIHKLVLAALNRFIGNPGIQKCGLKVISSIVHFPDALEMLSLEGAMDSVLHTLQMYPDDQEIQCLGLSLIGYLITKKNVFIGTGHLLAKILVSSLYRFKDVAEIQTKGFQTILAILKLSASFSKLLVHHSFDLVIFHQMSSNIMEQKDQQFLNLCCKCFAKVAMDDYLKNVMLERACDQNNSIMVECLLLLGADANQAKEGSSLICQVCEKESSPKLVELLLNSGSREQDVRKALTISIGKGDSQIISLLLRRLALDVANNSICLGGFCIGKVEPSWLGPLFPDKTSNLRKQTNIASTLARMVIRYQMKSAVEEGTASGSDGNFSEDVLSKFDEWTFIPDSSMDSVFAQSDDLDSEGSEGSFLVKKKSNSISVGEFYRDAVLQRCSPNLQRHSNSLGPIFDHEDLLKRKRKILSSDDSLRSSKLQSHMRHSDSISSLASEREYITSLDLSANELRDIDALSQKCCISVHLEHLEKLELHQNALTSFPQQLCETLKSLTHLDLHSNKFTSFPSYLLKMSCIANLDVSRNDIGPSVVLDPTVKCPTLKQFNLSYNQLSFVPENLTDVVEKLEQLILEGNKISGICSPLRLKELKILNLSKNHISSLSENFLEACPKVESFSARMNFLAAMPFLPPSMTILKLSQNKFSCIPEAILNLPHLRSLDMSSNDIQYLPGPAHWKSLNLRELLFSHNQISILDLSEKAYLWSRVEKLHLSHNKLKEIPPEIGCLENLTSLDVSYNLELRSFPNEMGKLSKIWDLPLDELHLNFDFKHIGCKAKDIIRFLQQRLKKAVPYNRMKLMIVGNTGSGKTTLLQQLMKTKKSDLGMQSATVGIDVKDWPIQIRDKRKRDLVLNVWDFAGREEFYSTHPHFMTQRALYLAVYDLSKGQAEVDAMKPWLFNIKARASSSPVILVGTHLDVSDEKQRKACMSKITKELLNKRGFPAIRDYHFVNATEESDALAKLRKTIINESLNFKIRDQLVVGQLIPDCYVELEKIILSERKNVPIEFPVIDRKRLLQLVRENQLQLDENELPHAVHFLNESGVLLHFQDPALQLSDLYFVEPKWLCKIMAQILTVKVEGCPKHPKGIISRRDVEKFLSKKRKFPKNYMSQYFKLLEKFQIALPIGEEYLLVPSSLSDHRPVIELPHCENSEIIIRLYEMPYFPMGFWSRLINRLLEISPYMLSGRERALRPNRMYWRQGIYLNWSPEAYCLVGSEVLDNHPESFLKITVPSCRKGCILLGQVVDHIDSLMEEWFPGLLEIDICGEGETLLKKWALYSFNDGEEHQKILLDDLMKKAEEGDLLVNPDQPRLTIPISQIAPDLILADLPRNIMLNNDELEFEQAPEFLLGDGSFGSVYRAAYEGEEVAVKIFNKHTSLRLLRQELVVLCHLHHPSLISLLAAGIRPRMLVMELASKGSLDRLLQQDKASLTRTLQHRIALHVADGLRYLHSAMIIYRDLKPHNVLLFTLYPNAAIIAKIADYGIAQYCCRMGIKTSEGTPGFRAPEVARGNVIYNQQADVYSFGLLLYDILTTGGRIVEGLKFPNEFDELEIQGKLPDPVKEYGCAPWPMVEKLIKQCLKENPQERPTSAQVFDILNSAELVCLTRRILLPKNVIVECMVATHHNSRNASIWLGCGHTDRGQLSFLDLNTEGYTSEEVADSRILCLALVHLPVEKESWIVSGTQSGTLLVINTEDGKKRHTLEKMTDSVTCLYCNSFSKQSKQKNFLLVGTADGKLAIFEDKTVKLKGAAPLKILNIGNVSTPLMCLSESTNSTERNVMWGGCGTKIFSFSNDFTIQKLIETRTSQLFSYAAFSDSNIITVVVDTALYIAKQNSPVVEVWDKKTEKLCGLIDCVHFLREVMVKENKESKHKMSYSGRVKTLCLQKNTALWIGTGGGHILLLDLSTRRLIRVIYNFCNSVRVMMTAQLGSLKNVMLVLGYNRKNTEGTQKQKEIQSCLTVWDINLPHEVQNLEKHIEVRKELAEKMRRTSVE
Sequence of ERK5 (Homo sapiens, UniProt Q13164) (Q13164 whole entry): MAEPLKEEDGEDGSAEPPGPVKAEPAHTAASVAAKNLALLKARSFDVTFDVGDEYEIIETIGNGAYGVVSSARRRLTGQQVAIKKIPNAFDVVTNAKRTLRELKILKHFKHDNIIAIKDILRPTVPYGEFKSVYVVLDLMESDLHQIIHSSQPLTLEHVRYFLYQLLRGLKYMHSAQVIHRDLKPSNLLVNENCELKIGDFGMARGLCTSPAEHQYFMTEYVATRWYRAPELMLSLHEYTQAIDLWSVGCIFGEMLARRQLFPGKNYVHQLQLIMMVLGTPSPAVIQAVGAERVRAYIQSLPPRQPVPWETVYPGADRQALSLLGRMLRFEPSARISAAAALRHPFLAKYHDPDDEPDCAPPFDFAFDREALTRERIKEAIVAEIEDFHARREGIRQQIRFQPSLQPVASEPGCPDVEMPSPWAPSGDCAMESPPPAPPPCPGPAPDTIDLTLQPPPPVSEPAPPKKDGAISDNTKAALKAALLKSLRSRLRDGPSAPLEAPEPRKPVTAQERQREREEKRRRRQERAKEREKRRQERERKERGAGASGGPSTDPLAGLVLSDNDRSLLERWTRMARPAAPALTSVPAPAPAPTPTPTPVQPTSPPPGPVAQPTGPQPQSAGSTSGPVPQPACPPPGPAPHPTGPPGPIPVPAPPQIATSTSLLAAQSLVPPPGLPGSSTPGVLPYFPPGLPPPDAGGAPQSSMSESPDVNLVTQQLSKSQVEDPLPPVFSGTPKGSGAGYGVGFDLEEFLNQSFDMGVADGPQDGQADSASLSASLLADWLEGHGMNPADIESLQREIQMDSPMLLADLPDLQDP

SMILES: CCOc1cc(C(=O)N2CCC(N3CCN(C)CC3)CC2)ccc1Nc1ncc2c(n1)N(S(C)(=O)=O)c1ccccc1C(=O)N2C [AX15836, reference compound]
- IC50 (LRRK2): 942 ± 569 nM

SMILES: CCOc1cc(C(=O)N2CCC(N3CCN(C)CC3)CC2)ccc1Nc1ncc2c(n1)N(C1CCCC1)c1ccccc1C(=O)N2C [XMD17–109 (ERK5-IN-1), reference compound]
- IC50 (BRD4 (BD1) [1]): 0.217 ± 0.008 µM
- IC50 (BRD4 (BD1) [2]): 0.68 ± 0.03 µM

SMILES: CC(C)Oc1cc(C(=O)N2CCC(N3CCN(C)CC3)CC2)ccc1Nc1ccc2c(n1)N(C1CCCC1)c1ccccc1C(=O)N2C [JWG-115]
- decrease of activity against BRD4 compared to the pyrimidine analogs XMD11–50 and JWG-047 (BRD4 (BD1) [1]; pyridine vs pyrimidine core): 4–8 fold
- IC50 (BRD4 (BD1) [1]; read-out: BRD4 IC50, value as stated in text): 1 µM
- IC50 (BRD4 (BD1) [1]; [11]): 1.08 ± 0.05 µM
- IC50 (BRD4 (BD1) [2]; [12]): 1.1 ± 0.05 µM
- IC50 (ERK5 [4]): > 10000 nM
- IC50 (LRRK2; [13]): > 3300 nM
- BROMOscan binding among BET family (panel of 32 bromodomains): strong binding
- BROMOscan binding outside BET family (panel of 32 bromodomains): no binding

SMILES: CCC(C)N1c2ccccc2C(=O)N(C)c2cnc(Nc3ccc(C(=O)N4CCC(N5CCN(C)CC5)CC4)cc3OC)nc21 (stereo not drawn) [JWG-071]
- IC50 (BRD4 (BD1) [1]; [11]): 5.42 ± 0.18 µM
- IC50 (BRD4 (BD1) [2]; [12]): 6.31 ± 1.93 µM
- improved ERK5 activity compared to XMD17–109 (ERK5-IN-1) (ERK5 [4]): 2 fold
- IC50 (ERK5 [4]): 88 ± 5 nM
- selectivity for ERK5 relative to LRRK2 (LRRK2; in vitro biochemical enzyme assays): 1.2 folds
- IC50 (LRRK2; [13]): 109 ± 14 nM
- IC50 [5]: > 10000 nM
- EC50 (ERK5 [3]; read-out: Cellular EC50 (ERK5), EGF-stimulated autophosphorylation of ERK5 in Hela cells, average of 2 replicates ± SD): 0.02 ± 0.003 µM
- Ambit score (ERK5) (ERK5 [6]): less than 10%
- Ambit score (DCAMKL2) (DCAMKL2 [7]): less than 10%
- selectivity for ERK5 relative to DCAMKL2 (DCAMKL2 [8]): 2.5 folds
- Calc ΔErac ([9]; calculated energy barrier of interconversion): 15.9 kcal/mol
- Tco (coalescence temperature) ([9]; variable temperature 1H NMR in DMSO-d6): 60 °C

SMILES: COc1cc(C(=O)N2CCC(N3CCN(C)CC3)CC2)ccc1Nc1ncc2c(n1)N(C)c1ccccc1C(=O)N2C [XMD11–50 (LRRK2-IN-1)]
- IC50 (LRRK2): 3.4 ± 1.7 nM
